Common to all, as to type: functional, cell-based
A short description of assay [1]: Anticancer activity against human HL60 cells after 48 hrs by MTT assay. As to conditions: HL-60, 48 h. The essentials:
(§1)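 Cells grown in RPMI-1640 or DMEM with 10% FBS at 37 °C, 5% CO2. Seeded at 1 × 10^5 cells/mL in 100 µL per well. Adherent lines were allowed to attach for 12 h before drug; suspension cells were seeded just before drug. Triplicate exposure to a range of compound concentrations for 48 h. MTT (100 µg/well) was added for 4 h at 37 °C, cells lysed with SDS, and OD read at 595 nm.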
A general note: Tetrazolium assays rely on reduction of a dye to a coloured formazan, in cell work by metabolically active cells.

The nature of assay [2]: Anticancer activity against human SMMC7721 cells after 48 hrs by MTT assay. The following applies: SMMC-7721, 48 h. The essentials: as §1
Another assay relates to A549. The experiment in a line: Anticancer activity against human A549 cells after 48 hrs by MTT assay. As to conditions: A549, 48 h. An outline of the steps:
as §1

A further assay relates to MCF7. The experiment in a line: Anticancer activity against human MCF7 cells after 48 hrs by MTT assay. As to conditions: MCF7, 48 h. An outline of the steps: as §1
The next assay has as its system SW480. Nature of the assay: Anticancer activity against human SW480 cells after 48 hrs by MTT assay. The following applies: SW480, 48 h. The essentials: as §1

Molecules are shown by their SMILES.

Consider `CCCC(=O)OC[C@H]1O[C@H](O[C@H]2[C@H](OC(=O)CCC)[C@@H](OC(=O)CCC)[C@@H](O[C@@H]3c4cc5c(cc4[C@@H](c4cc(OC)c(O)c(OC)c4)[C@H]4C(=O)OC[C@@H]43)OCO5)O[C@@H]2COC(=O)CCC)[C@H](OC(=O)CCC)[C@@H](OC(=O)CCC)[C@@H]1OC(=O)CCC`, for which the IC50 (in assay [1]; in assay [2]; in the assay on A549; with MCF7; in the assay with SW480) was above 40 µM throughout.
Take `CCCC(=O)O[C@@H]1[C@@H](O[C@@H]2c3cc4c(cc3[C@@H](c3cc(OC)c(O)c(OC)c3)[C@H]3C(=O)OC[C@@H]32)OCO4)OC[C@@H](OC(=O)CCC)[C@@H]1OC(=O)CCC`: the IC50 – broadly, the midpoint of a concentration-inhibition curve – in assay [1] was 26.5 µM; in assay [2], 17.1 µM; in the assay with A549 it was 23.2 µM; in the assay with MCF7, 29.3 µM; in the assay on SW480 it was above 40 µM.
Turning to `CCCC(=O)OC[C@H]1O[C@@H](O[C@H]2[C@H](OC(=O)CCC)[C@@H](OC(=O)CCC)[C@@H](O[C@@H]3c4cc5c(cc4[C@@H](c4cc(OC)c(OC)c(OC)c4)[C@H]4C(=O)OC[C@@H]43)OCO5)O[C@@H]2COC(=O)CCC)[C@H](OC(=O)CCC)[C@@H](OC(=O)CCC)[C@H]1OC(=O)CCC`, the IC50 (in assay [1]; in assay [2]; with A549; with MCF7; with SW480) was above 40 µM throughout.
In the case of `CCCC(=O)OC[C@H]1O[C@H](O[C@@H]2c3cc4c(cc3[C@@H](c3cc(OC)c(O)c(OC)c3)[C@H]3C(=O)OC[C@@H]32)OCO4)[C@@H](OC(=O)CCC)[C@@H](OC(=O)CCC)[C@@H]1OC(=O)CCC`, the IC50 in assay [1] was 2.71 µM; in assay [2], 3.84 µM; with A549 it was 3.1 µM; in the assay with MCF7 it was 7.5 µM; in the assay on SW480, 4.85 µM.
On to `CCCC(=O)O[C@@H]1[C@@H](OC(=O)CCC)[C@H](C)O[C@@H](O[C@@H]2c3cc4c(cc3[C@@H](c3cc(OC)c(OC)c(OC)c3)[C@H]3C(=O)OC[C@@H]32)OCO4)[C@@H]1OC(=O)CCC`, for which the IC50 came out at 5.32 µM in assay [1]; 15.2 µM in assay [2]; 7.62 µM in the assay on A549; 13.5 µM in the assay with MCF7; 16.8 µM in the assay on SW480.
The corresponding values for `CCCC(=O)OC[C@H]1O[C@@H](O[C@@H]2c3cc4c(cc3[C@@H](c3cc(OC)c(OC)c(OC)c3)[C@H]3C(=O)OC[C@@H]32)OCO4)[C@H](OC(=O)CCC)[C@@H](OC(=O)CCC)[C@H]1OC(=O)CCC` are 3.15 µM, 18.1 µM, 17.8 µM, 22.1 µM and 26.5 µM.
The corresponding values for `COc1cc([C@@H]2c3cc4c(cc3[C@@H](O[C@@H]3O[C@@H]5CO[C@@H](C)O[C@H]5[C@H](O)[C@H]3O)[C@H]3COC(=O)[C@H]23)OCO4)cc(OC)c1O` [ETOPOSIDE] are 0.31 µM, 8.12 µM, 11.9 µM, 32.8 µM and 17.1 µM.
The corresponding values for `CCCC(=O)OC[C@H]1O[C@H](O[C@H]2[C@H](OC(=O)CCC)[C@@H](OC(=O)CCC)[C@@H](O[C@@H]3c4cc5c(cc4[C@@H](c4cc(OC)c(OC)c(OC)c4)[C@H]4C(=O)OC[C@@H]43)OCO5)O[C@@H]2COC(=O)CCC)[C@H](OC(=O)CCC)[C@@H](OC(=O)CCC)[C@@H]1OC(=O)CCC` are above 40 µM, above 40 µM, above 40 µM, above 40 µM and above 40 µM.
For the molecule `CCCC(=O)OC[C@H]1O[C@H](O[C@@H]2c3cc4c(cc3[C@@H](c3cc(OC)c(OC)c(OC)c3)[C@H]3C(=O)OC[C@@H]32)OCO4)[C@H](OC(=O)CCC)[C@@H](OC(=O)CCC)[C@H]1OC(=O)CCC`, the IC50 in assay [1] turned out to be 0.14 µM; in assay [2] it was 0.62 µM; in the assay with A549, 0.61 µM; with MCF7, 1.27 µM; in the assay on SW480, 1.65 µM.
The corresponding values for `CCCC(=O)O[C@@H]1[C@@H](OC(=O)CCC)[C@H](C)O[C@@H](O[C@@H]2c3cc4c(cc3[C@@H](c3cc(OC)c(O)c(OC)c3)[C@H]3C(=O)OC[C@@H]32)OCO4)[C@@H]1OC(=O)CCC` are 2.54 µM, 2.68 µM, 3.52 µM, 4.71 µM and 5.05 µM.
On to `CCCC(=O)OC[C@H]1O[C@H](O[C@@H]2c3cc4c(cc3[C@@H](c3cc(OC)c(OC)c(OC)c3)[C@H]3C(=O)OC[C@@H]32)OCO4)[C@H](OC(=O)CCC)[C@@H](OC(=O)CCC)[C@@H]1OC(=O)CCC`, for which the IC50 (in assay [1]; in assay [2]; in the assay with A549; with MCF7; in the assay on SW480) was above 40 µM in each case.
On to `CCCC(=O)O[C@@H]1[C@@H](O[C@@H]2c3cc4c(cc3[C@@H](c3cc(OC)c(OC)c(OC)c3)[C@H]3C(=O)OC[C@@H]32)OCO4)OC[C@@H](OC(=O)CCC)[C@@H]1OC(=O)CCC`, for which the half-maximal inhibitory concentration (IC50) in assay [1] is 0.6 µM; in assay [2], 0.78 µM; in the assay on A549, 0.61 µM; in the assay with MCF7 it was 1.42 µM; in the assay with SW480, 1.11 µM.
The corresponding values for `CCCC(=O)OC[C@H]1O[C@H](O[C@@H]2c3cc4c(cc3[C@@H](c3cc(OC)c(O)c(OC)c3)[C@H]3C(=O)OC[C@@H]32)OCO4)[C@H](OC(=O)CCC)[C@@H](OC(=O)CCC)[C@H]1OC(=O)CCC` are 4.89 µM, 3.78 µM, 5.7 µM, 5.67 µM and 10.7 µM.
The corresponding values for `CCCC(=O)OC[C@H]1O[C@@H](O[C@H]2[C@H](OC(=O)CCC)[C@@H](OC(=O)CCC)[C@@H](O[C@@H]3c4cc5c(cc4[C@@H](c4cc(OC)c(O)c(OC)c4)[C@H]4C(=O)OC[C@@H]43)OCO5)O[C@@H]2COC(=O)CCC)[C@H](OC(=O)CCC)[C@@H](OC(=O)CCC)[C@H]1OC(=O)CCC` are 9.59 µM, 20.2 µM, 18.6 µM, above 40 µM and above 40 µM.
The corresponding values for `CCCC(=O)OC[C@H]1O[C@@H](O[C@@H]2c3cc4c(cc3[C@@H](c3cc(OC)c(OC)c(OC)c3)[C@H]3C(=O)OC[C@@H]32)OCO4)[C@H](OC(=O)CCC)[C@@H](OC(=O)CCC)[C@@H]1OC(=O)CCC` are 0.61 µM, 0.83 µM, 1.12 µM, 1.69 µM and 1.26 µM.
Regarding `CCCC(=O)OC[C@H]1O[C@H](O[C@@H]2c3cc4c(cc3[C@@H](c3cc(OC)c(O)c(OC)c3)[C@H]3C(=O)OC[C@@H]32)OCO4)[C@H](OC(=O)CCC)[C@@H](OC(=O)CCC)[C@@H]1OC(=O)CCC`, the concentration for half-maximal inhibition (IC50) in assay [1] came out at 16.9 µM; in assay [2], 16.8 µM; with A549, 16 µM; with MCF7, 39.1 µM; with SW480, 38.7 µM.
In the case of `CCCC(=O)OC[C@H]1O[C@H](O[C@@H]2c3cc4c(cc3[C@@H](c3cc(OC)c(OC)c(OC)c3)[C@H]3C(=O)OC[C@@H]32)OCO4)[C@@H](OC(=O)CCC)[C@@H](OC(=O)CCC)[C@@H]1OC(=O)CCC`, the IC50 (in assay [1]; in assay [2]; with A549; with MCF7; in the assay on SW480) was above 40 µM each time.

Values taken from ChEMBL document CHEMBL3397040, “Synthesis and antitumor activity of novel per-butyrylated glycosides of podophyllotoxin and its derivatives” (Bioorg Med Chem, 2015).
